Results on 19 compounds are retold here after paper PMC7707623 (Journal of Medicinal Chemistry, 2020).

Experiment [1] has as its system murine SCLC cell line 319N1. Nature of the experiment: Cytotoxicity assay. Type of experiment: cell-based, mouse. An outline of the steps:
(§1)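 Murine SCLC cells were allowed to attach overnight, then given test compound as a 10-point log-dilution series. Viability was read by CellTiter-Glo luminescence at 72 h, with the reagent diluted 1:1 in PBS/1% Triton-X. Signals were normalized to DMSO-treated cells and IC50 values came from curve fitting (n = 2 technical replicates). Fold values are ratios of these IC50s.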

For experiment [2], the system named is 319N1-M2KO resistant clones A–E. Nature of the experiment: Cytotoxicity against sulfonamide 27-resistant clones. As to conditions: for IC50 fold change, resistant clones versus parental: all five clones A–E. Type of experiment: cell-based, mouse.
The target in experiment [3] is T1, p50 (β-tubulin) in 518T2 murine SCLC cells (Mus musculus, UniProt P99024). Nature of the experiment: Cell-based competition with alkyne probe 24. As to conditions: probe 24 at 5 μM, pre-treatment with increasing concentrations. Type of experiment: binding.
In experiment [4] the test system is three independent murine SCLC (mSCLC) cell lines. Nature of the experiment: Cytotoxicity against three murine SCLC cell lines. Type of experiment: cell-based. As to conditions: Mus musculus, read-out: average EC50. An outline of the steps:
as §1

Experiment [5] concerns human SCLC cell lines, H889, H2107, and H128. Nature of the experiment: Dose response against human SCLC cell lines. Type of experiment: cell-based.
Experiment [6] deals with yeast cells (Sec14). As to conditions: through inhibition of Sec14; cited from earlier work.
Experiment [7] deals with 518T2 cells. Nature of the experiment: Cell cycle analysis by flow cytometry. Type of experiment: cell-based, mouse. As to conditions: 300 nM, 24 h. Background: A flow cytometer gives signals particle by particle.
The subject of experiment [8] is bovine brain tubulin. Nature of the experiment: Microtubule dynamics assay, brain tubulin. Type of experiment: biochemical.
The target of experiment [9] is human recombinant β3 tubulin (Homo sapiens, UniProt Q13509). Nature of the experiment: Microtubule dynamics assay, recombinant β3 tubulin. Type of experiment: biochemical. The method in brief: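 Human αβ-tubulin (TUBA1B with TUBB3, C-terminal His-tag removed by TEV) was expressed in Tni insect cells and purified by Ni-affinity and anion exchange. Compound was added at 1, 5 or 10 μM versus DMSO; kymograph growth rates were taken from 71–119 microtubules over two trials.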

In experiment [10] the test system is 518T2-Tubb5^T238A cells. Nature of the experiment: Dose response in Tubb5 T238A edited cells. Type of experiment: cell-based, mouse. As to conditions: 518T2-Tubb5^T238A versus 518T2.
The target in experiment [11] is T1, p50 (β-tubulin) in 518T2 murine SCLC cells. Type of experiment: binding. As to conditions: 50 nM to 50 μM, 1.5 h, Alexa Fluor 532 azide. An outline of the steps:
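518T2 cells were plated at 1 million per well in DMEM with 5% FBS. Next day the alkyne probe in DMSO was added at 50 nM to 50 μM for 1.5 h at 37 °C, 5% CO2. Cells were PBS-washed and lysed in 1% SDS buffer (50 mM HEPES pH 7.4, 10 mM KCl, 2 mM MgCl2, benzonase). Lysates were copper-clicked to 25 μM Alexa Fluor 532 azide, run on SDS-PAGE and imaged by in-gel fluorescence.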

For `O=C(c1cccc([N+](=O)[O-])c1)N1CCN(c2ccccc2)CC1` [Compound 29], in experiment [1] (319N1), the “antiproliferative activity in words” value is “complete eradication of antiproliferative activity”.

`Cc1ccc(Cl)cc1N1CCN(C(=O)c2ccc(Cl)c([N+](=O)[O-])c2)CC1` [Compound 10, (4-(5-Chloro-2-methylphenyl)piperazin-1-yl)(4-chloro-3-nitrophenyl)methanone] returned a half-maximal effective concentration (EC50) in experiment [1] (Mus musculus, 319N1) of 182 nM. Moreover, in experiment [2], the “IC50 fold change, resistant clones versus parental” value is on record as above 2.5 fold.

Consider `CC[C@]1(O)C[C@H]2CN(CCc3c([nH]c4ccccc34)[C@@](C(=O)OC)(c3cc4c(cc3OC)N(C=O)[C@H]3[C@@](O)(C(=O)OC)[C@H](OC(C)=O)[C@]5(CC)C=CCN6CC[C@]43[C@@H]65)C2)C1` [vincristine, reference compound], for which the “competition with probe 24 for p50, in words” value in experiment [3] is recorded as “no such probe competition was observed”.

`O=C(c1ccc(Cl)c([N+](=O)[O-])c1)N1CCN(c2ccccc2Cl)CC1` [Compound 2, (4-Chloro-3-nitrophenyl)(4-(2-chlorophenyl)piperazin-1-yl)methanone]: the “antiproliferative activity in words” value in experiment [1] (319N1) was “slightly improved potency”.

With `O=C(c1ccc(Cl)c([N+](=O)[O-])c1)N1CCN(c2ccccc2)CC1` [Compound 1], the EC50 in experiment [4] is 3210 ± 600 nM. Further, in [5], the “sensitivity of human SCLC cell lines” value is reported as “exhibited sensitivity”. Further, the “toxicity to yeast cells” value in [6] is given as “toxic to yeast cells”.

In turn, `Cc1ccc(Cl)cc1N1CCN(C(=O)c2ccc(OC(F)(F)F)c([N+](=O)[O-])c2)CC1` [Compound 23, (4-(5-Chloro-2-methylphenyl)piperazin-1-yl)(3-nitro-4-(trifluoromethoxy)phenyl)methan-one] returned an EC50 in experiment [1] (Mus musculus, 319N1) of 20 nM.

In experiment [1] (319N1 mSCLC cells, quoted in running text), “(4-Bromo-3-nitrophenyl)(4-(5-chloro-2-methylphenyl)piperazin-1-yl)methanone [Compound 21]” came in with an EC50 of 55 nM. Moreover, the cell cycle effect result in experiment [7] is reported as “induced G2/M cell cycle arrest”. For the same compound, in [8] (1 μM), the “effect on growth of brain tubulin, in words” value is recorded as “dramatically affected the growth”. Besides, in [8] (10:1 (tubulin/compound) ratio, compared to control), the “reduction of growth of bovine brain microtubules” value is “approximately 80%”. Besides, the “effect on in vitro microtubule growth rate of β3 tubulin, in words” value in experiment [9] (up to 10 μM) was “failed to impair”. The “compound resistance compared to parental 518T2 cells” value in [10] is “Compound resistance to analog 21 was confirmed”.

As for `COc1cc([C@@H]2c3cc4c(cc3[C@@H](O[C@@H]3O[C@@H]5CO[C@@H](C)O[C@H]5[C@H](O)[C@H]3O)[C@H]3COC(=O)[C@H]23)OCO4)cc(OC)c1O` [etoposide, reference compound], the “cross-resistance of 27-resistant clones, in words” value in experiment [2] (clones A–E) is “not cross-resistant”.

For `O=C(c1ccc(Cl)cc1)N1CCN(c2ccccc2)CC1` [Compound 28], in experiment [1] (319N1), the “antiproliferative activity in words” value is “complete eradication of antiproliferative activity”.

For `Cc1ccc(Cl)cc1N1CCN(C(=O)c2ccc(I)c([N+](=O)[O-])c2)CC1` [Compound 22, (4-(5-Chloro-2-methylphenyl)piperazin-1-yl)(4-iodo-3-nitrophenyl)methanone], in experiment [1] (Mus musculus, 319N1), the EC50 was determined as 51 nM.

Consider `C#CCOc1cccc(N2CCN(C(=O)c3ccc(Cl)c([N+](=O)[O-])c3)CC2)c1` [Compound 24, (4-Chloro-3-nitrophenyl)(4-(3-(prop-2-yn-1-yloxy)phenyl)piperazin-1-yl)methanone], for which the “covalent modification of 50 kDa protein (p50), in-gel fluorescence” value in [11] is listed as “covalently modified”.

With `COc1cccc(N2CCN(C(=O)c3ccc(Cl)c([N+](=O)[O-])c3)CC2)c1` [Compound 3, (4-Chloro-3-nitrophenyl)(4-(3-methoxyphenyl)piperazin-1-yl)methanone], the “fold more potent than benzamide 1” value in [1] (319N1) was around 3 fold.

In [1] (Mus musculus, 319N1), `COc1cc(OC)cc(N2CCN(C(=O)c3ccc(C=O)c([N+](=O)[O-])c3)CC2)c1` [Compound 26, 4-(4-(3,5-Dimethoxyphenyl)piperazine-1-carbonyl)-2-nitrobenzaldehyde] had an EC50 of 127 nM. Besides, the “effect on growth of microtubules of bovine brain tubulin, in words” value in experiment [8] (0.5 μM (SI Figure 5C)) is given as “potently reduced the growth”. Further, the “effect on dynamics of β3 tubulin microtubules, in words” value in experiment [9] (1, 5 and 10 μM) is on record as “dose-dependently altered the dynamics”.

As to `C#CCOc1cccc(N2CCN(C(=O)c3ccc(C)c([N+](=O)[O-])c3)CC2)c1` [Compound 25, (4-Methyl-3-nitrophenyl)(4-(3-(prop-2-yn-1-yloxy)phenyl)piperazin-1-yl)methanone], in [1] (319N1), the “fold less active compared to 24” value is on record as 10 fold. In [11], the “covalent modification of 50 kDa protein (p50), in-gel fluorescence” value was “not observed”.

Consider `Cc1ccc(Cl)cc1N1CCN(C(=O)c2ccc(F)c([N+](=O)[O-])c2)CC1` [Compound 20, (4-(5-Chloro-2-methylphenyl)piperazin-1-yl)(4-fluoro-3-nitrophenyl)methanone], for which, in experiment [1] (Mus musculus, 319N1), the half-maximal effective concentration (EC50) was determined as 818 nM.

On to `COC(=O)c1c(C)oc2ccc(NS(=O)(=O)c3ccc(Cl)c([N+](=O)[O-])c3)cc12` [Compound 27], for which the “competition with probe 24 for p50, in words” value in experiment [3] is recorded as “displaced probe 24 from p50 in a dose-responsive manner”. Besides, the “IC50 fold change, resistant clones versus parental” value in [2] was above 2 fold.

For the compound `O=C(c1ccc(Cl)c([N+](=O)[O-])c1)N1CCN(c2ccccc2F)CC1` [Compound 12], the “fold less active than parent benzamide 1” value in [1] (319N1) is on record as 2 fold.

For the compound `Cc1cccc(N2CCN(C(=O)c3ccc(Cl)c([N+](=O)[O-])c3)CC2)c1` [Compound 4, (4-Chloro-3-nitrophenyl)(4-(m-tolyl)piperazin-1-yl)methanone], in experiment [1] (319N1), the “fold more potent than benzamide 1” value is reported as around 3 fold.

On to `COc1cc2c(c(OC)c1OC)-c1ccc(OC)c(=O)cc1[C@@H](NC(C)=O)CC2` [colchicine, reference compound], for which the cell cycle effect result in [7] is given as “induced G2/M cell cycle arrest”.

Usually EC50 stands for the concentration giving half of the maximal effect.
